High-throughput results as filed in PubChem BioAssay.
This is a sample that favours compounds with a hit; in the whole collection about 1.7% have one here.
F508del corr = CFTR F508del correction in bronchial cells | CFBE cells, YFP halide quenching; stimulated with forskolin plus potentiator P3; % fluorescence drop versus neutral controls | activity (quench increase), % at 7.58 µM | 350,000 tested, 0.36% active | AID 720511;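 active = mean added fluorescence quench of at least 8% versus neutral control, with both replicates also reaching 8%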;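 note: cells transiently co-express mutant CFTR-F508del with the halide-sensitive YFP; corrector assay measuring rescue of mutant channel to the surface after 24 h compound exposure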
PGC1a acetyl inh = PGC1a acetylation modulation, inhibitor mode; AID 651687; inhibition, % at 15.6 µM; 350,000 tested, 0.17% active; U2OS PGC1a acetylation, AlphaScreen anti-acetyl-lysine; with virally co-expressed GCN5 acetyltransferase;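 active = every replicate shows inhibition of at least 40%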
CAL PDZ FP-1 = inhibitors of human CAL PDZ peptide binding | Q9HD26 | purified CAL PDZ, TMR-peptide fluorescence polarization, 1 h | inhibition, % at 20 µM | 330,000 tested, 0.02% active;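 active = highest replicate inhibition of at least 40%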
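System: purified tagged CAL PDZ domain construct (CerCALP). Schedule: 1 h incubation at room temperature before polarization reading. Medium: 25 mM sodium phosphate pH 7.4, 150 mM NaCl, TCEP, IgG, Thesit. Read-out: percent inhibition from loss of millipolarization. Measured by: FP readout, S and P plane fluorescence. Probe or stimulus: fluorescent TMR peptide probe.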
ARNT TACC3 PPI = ARNT/TACC3 interaction disruption; Q9Y6A5; AlphaScreen His-ARNT PAS-B/GST-TACC3 binding, luminescence; TACC3 fragment carries E629A point mutation; 390,000 tested, 0.66% active; inhibition, % at 9.99 µM;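 active = mean inhibition of replicates at least 50% and at least half of replicates each reaching 50%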
CAL PDZ FP-2 = CAL PDZ (human) peptide binding inhibition; inhibition, % at 24.9 µM; 300,000 tested, 0.92% active; purified CAL PDZ, TMR-peptide fluorescence polarization, 1 h; Q9HD26;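 active = mean inhibition of at least 30% with at least half of replicates also reaching 30%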
miR-122 sensor = inhibitors of miR-122 in Huh7 cells; 340,000 tested, 0.3% active; Huh7 miR-122 Renilla luciferase sensor, 48 h; neutral wells = 0, positive control = 100; activation (reporter increase), % at 12.5 µM; AID 602342;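 active = mean replicate activation score at least 90 and every replicate individually at or above 90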;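 note: higher luciferase means less miR-122 activity so hits act as miR-122 inhibitors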
miR-27b qPCR = miR-27b effect in Huh7 as miR-122 inhibitor selectivity check; shares compounds with miR-122 sensor; Huh7 miR-27b levels, qRT-PCR, 48 h; relative miR-27b level (unnormalised ratio), ratio at 35 µM; 35 tested, under 10 active; AID 687039;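 active = compounds lowering miR-27b whose fitted half-maximal dose is at most twice their top tested dose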
Hits are given with their value.

Results for COc1ccc2c3c(n(C)c2c1)[C@H](CO)N(C(=O)C1CCCCC1)CC31CCN(C)CC1 ?
F508del corr: inactive; PGC1a acetyl inh: inactive

What do the screens show for `Cc1cc(Cl)c(Cl)cc1S(=O)(=O)NCCCn1ccnc1`?
F508del corr: inactive; PGC1a acetyl inh: inactive; CAL PDZ FP-1: inactive; ARNT TACC3 PPI: inactive; CAL PDZ FP-2: inactive; miR-122 sensor: 132; miR-27b qPCR: inactive

What do the screens show for `C/C(=N\NC(=O)C1COc2ccccc2O1)c1ccc(C)o1` (stereo not given)?
PGC1a acetyl inh: inactive; CAL PDZ FP-1: inactive; ARNT TACC3 PPI: inactive; CAL PDZ FP-2: inactive; miR-122 sensor: inactive

Results for CCNC(=O)NC(=O)C(C)OC(=O)c1ccc(SC)cc1OC (stereo not given) ?
F508del corr: inactive; CAL PDZ FP-1: inactive; ARNT TACC3 PPI: inactive; CAL PDZ FP-2: inactive

What do the screens show for `Cc1cc(C)c(C)c(S(=O)(=O)NC2CCCCC2)c1C`?
F508del corr: inactive; CAL PDZ FP-1: inactive; miR-122 sensor: 93; miR-27b qPCR: inactive

How did O=C(Nc1ccc(F)cc1F)c1c(C(F)(F)F)ccnc1Oc1ccccc1 do in these assays?
F508del corr: inactive; PGC1a acetyl inh: inactive; miR-122 sensor: inactive

Results for CC(C)NC(=O)Nc1ccc2c(c1)C(=O)N([C@@H](C)CO)C[C@@H](C)[C@H](CN(C)S(=O)(=O)c1cccs1)O2 ?
F508del corr: inactive; PGC1a acetyl inh: inactive; miR-122 sensor: inactive

How did COCC#Cc1cnc2c(c1)C(=O)N([C@H](C)CO)C[C@H](C)[C@H](CN(C)S(=O)(=O)c1ccccc1)O2 do in these assays?
F508del corr: inactive; PGC1a acetyl inh: inactive; ARNT TACC3 PPI: inactive; miR-122 sensor: inactive

What do the screens show for `O=C(OCc1ccccc1)N1CCC2CC1c1cc(-c3ccc(F)cc3)ccc12` (stereo not given)?
F508del corr: inactive; PGC1a acetyl inh: 63; CAL PDZ FP-1: inactive; ARNT TACC3 PPI: inactive; CAL PDZ FP-2: inactive; miR-122 sensor: inactive

How did O=C(CSc1ncccn1)N1CCc2ccccc2C1 do in these assays?
F508del corr: inactive; PGC1a acetyl inh: inactive; CAL PDZ FP-1: inactive; ARNT TACC3 PPI: inactive; CAL PDZ FP-2: inactive; miR-122 sensor: inactive

How did O=C1NCCc2c1[nH]c1ccc([N+](=O)[O-])cc21 do in these assays?
F508del corr: 11.4; CAL PDZ FP-1: inactive; ARNT TACC3 PPI: inactive; CAL PDZ FP-2: inactive

How did CCOc1ccccc1N1CCN(C(=O)c2cccc(-c3ccc(O)cc3)c2)CC1 do in these assays?
PGC1a acetyl inh: inactive; CAL PDZ FP-1: inactive; CAL PDZ FP-2: inactive; miR-122 sensor: 156; miR-27b qPCR: inactive

What do the screens show for `COc1ccc(N2C(=O)C(CC(=O)Nc3ccc(Cl)cc3)N(NC(=O)c3cccc(F)c3)C2=S)cc1` (stereo not given)?
F508del corr: inactive; PGC1a acetyl inh: inactive; CAL PDZ FP-1: inactive; ARNT TACC3 PPI: inactive; CAL PDZ FP-2: inactive; miR-122 sensor: inactive

How did O=C(Nc1ccc(N2CCOCC2)c(S(=O)(=O)Nc2cc(Cl)ccc2Cl)c1)c1cccnc1 do in these assays?
F508del corr: inactive; PGC1a acetyl inh: inactive; CAL PDZ FP-1: inactive; ARNT TACC3 PPI: inactive; CAL PDZ FP-2: inactive; miR-122 sensor: 325; miR-27b qPCR: inactive

What do the screens show for `O=S(=O)(c1ccc(N2CCCC2)nc1)N1CCCC1`?
F508del corr: inactive; PGC1a acetyl inh: inactive; CAL PDZ FP-1: inactive; ARNT TACC3 PPI: inactive; CAL PDZ FP-2: inactive; miR-122 sensor: inactive

What do the screens show for `CCOc1ccc(C)cc1S(=O)(=O)NC1CCCCC1`?
PGC1a acetyl inh: inactive; CAL PDZ FP-1: inactive; ARNT TACC3 PPI: inactive; CAL PDZ FP-2: inactive; miR-122 sensor: 283; miR-27b qPCR: inactive

What do the screens show for `CCn1cc(C2=NC(CC(C)C)CO2)c2ccccc21` (stereo not given)?
F508del corr: inactive; CAL PDZ FP-1: inactive; ARNT TACC3 PPI: inactive; CAL PDZ FP-2: 65; miR-122 sensor: inactive

What do the screens show for `CN1C(=O)/C(=C/c2ccc(OC(=O)c3ccco3)cc2)SC1=S`?
F508del corr: inactive; CAL PDZ FP-1: inactive; CAL PDZ FP-2: active; miR-122 sensor: inactive
